Assay outcomes from PubChem BioAssay.
TRPC6 act – activators of mouse TRPC6 channel. 310,000 tested, 0.13% active. B-score at 10 µM. HEK293-TRPC6 membrane potential dye fluorescence; hits give high values. Q61143;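 active = B-score of the integrated fluorescence ratio above library mean plus 3 SD, and starting fluorescence ratio within library mean plus 5 SD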;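 note: higher score means more depolarization so channel activation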
TRPC4 act – opens the mouse TRPC4 cation channel; Q9QUQ5; HEK293 TRPC4beta/mu-opioid, Fluo4 calcium fluorescence; hits give high values; B-score at 10 µM; 310,000 tested, 0.49% active; AID 2237;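 active = B-score above 5 SD of library B-scores, and initial fluorescence ratio not above library mean plus 5 SD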;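 note: positive B-score marks a calcium rise read as TRPC4 activation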
Target sequence (Q9QUQ5 whole entry, looked up): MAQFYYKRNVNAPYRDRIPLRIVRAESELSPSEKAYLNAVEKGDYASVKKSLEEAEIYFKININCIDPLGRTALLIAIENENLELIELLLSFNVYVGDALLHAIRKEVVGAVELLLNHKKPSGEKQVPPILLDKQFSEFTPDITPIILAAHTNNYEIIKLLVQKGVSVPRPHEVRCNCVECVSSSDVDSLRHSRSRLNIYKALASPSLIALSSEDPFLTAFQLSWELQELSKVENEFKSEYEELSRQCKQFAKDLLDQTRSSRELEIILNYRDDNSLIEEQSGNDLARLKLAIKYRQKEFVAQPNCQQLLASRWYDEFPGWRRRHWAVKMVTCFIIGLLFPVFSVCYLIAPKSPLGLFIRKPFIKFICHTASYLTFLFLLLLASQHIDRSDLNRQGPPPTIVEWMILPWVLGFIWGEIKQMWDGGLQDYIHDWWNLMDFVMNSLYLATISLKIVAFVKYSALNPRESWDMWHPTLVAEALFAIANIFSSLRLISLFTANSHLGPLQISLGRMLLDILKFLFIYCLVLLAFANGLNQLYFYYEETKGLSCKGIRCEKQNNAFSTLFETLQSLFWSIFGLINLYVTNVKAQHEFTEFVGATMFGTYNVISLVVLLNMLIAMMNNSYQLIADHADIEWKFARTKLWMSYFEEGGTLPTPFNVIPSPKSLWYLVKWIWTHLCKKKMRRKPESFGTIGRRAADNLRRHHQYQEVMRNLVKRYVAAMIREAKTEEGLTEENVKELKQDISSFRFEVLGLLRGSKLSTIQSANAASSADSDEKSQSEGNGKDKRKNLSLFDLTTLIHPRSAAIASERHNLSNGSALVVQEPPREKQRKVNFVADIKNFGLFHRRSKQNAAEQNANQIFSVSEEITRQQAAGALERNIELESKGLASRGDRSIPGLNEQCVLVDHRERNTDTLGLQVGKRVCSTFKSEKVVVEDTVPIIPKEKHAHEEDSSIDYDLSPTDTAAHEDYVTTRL
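Assay system: HEK293 cells stably co-expressing mouse TRPC4beta and mu-opioid receptor / Timing: Fluo4 dye loading 45 min at room temperature, 110 s recording / Signal: Fluo4 calcium-sensitive dye fluorescence, kinetic, 1 Hz baseline / Read-out: integrated baseline-normalised fluorescence ratio, converted to per-well B score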
TRPC6 inh – blocks the mouse TRPC6 cation channel | HEK293-TRPC6, membrane potential dye, ACh-evoked depolarization; hits give low values | AID 2553 | 310,000 tested, 1.1% active | B-score at 10 µM;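 active = B-score under library mean minus 3 SD, initial fluorescence not abnormally high, positive integrated signal ratio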;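 note: B-score derived from integrated fluorescence ratio over the kinetic read; more negative B-score means stronger inhibition of depolarization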
TRPC4 PAM – allosteric potentiators of mouse TRPC4 channel | Q9QUQ5 | HEK293 TRPC4beta/mu-opioid, DAMGO EC20, Fluo-4 Ca2+ flux; hits give high values | B-score at 10 µM | 310,000 tested, 0.42% active | AID 2227;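 active = B-score of calcium response area above 5 SD of library B-scores, with initial fluorescence ratio within 5 SD of library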
TRPC4 inh – TRPC4 (mouse) channel inhibition; Q9QUQ5; HEK293 TRPC4beta/mu-opioid, DAMGO-evoked Fluo4 calcium flux; hits give low values; B-score at 10 µM; 300,000 tested, 0.39% active;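 active = B-score over 3 SD under the library average, no early fluorescence shift, positive overall ratio signal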
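Assay system: Stable TRPC4beta/mu-opioid receptor HEK293 cells | Reagent: DAMGO in two steps, submaximal then maximal | Compound dosing: Single concentration per test compound | Signal: Fluo4 Ca2+ flux fluorescence | Evaluation: Per-well B score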
TRPC4 spec 2 – second check of whether TRPC6 inhibitors also affect mouse TRPC4; shares compounds with TRPC6 inh; HEK293 TRPC4/MOR, membrane potential dye fluorescence; channel activated by saturating DAMGO dose; inhibition, % at 10 µM; 920 tested, 42% active;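 active = compounds whose fluorescence signal differed from control wells by over 3 SD, either direction, in both duplicate plates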
TRPC4 spec – mouse TRPC4 off-target activity of TRPC6 inhibitors | HEK293 TRPC4/mu-opioid, membrane potential fluorescence | 920 tested, 61% active | shares compounds with TRPC6 inh | activity change, negative = inhibition, % at 10 µM;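 active = rise or fall in signal beyond 3 SD of buffer-only wells in both replicate plates, either sign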;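 note: integrated kinetic ratio of fluorescence range over baseline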
HEK293 MPD ctr 2-1 – second counter-screen for TRPC6 inhibitors: parental HEK293 cells; shares compounds with TRPC6 inh; parental HEK293 membrane potential dye fluorescence; maximal acetylcholine challenge after compound addition; signal change vs control, % at 10 µM; 920 tested, 31% active; AID 2779;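 active = membrane potential signal moving either way by over 3 SD of the maximum-effect control, in both duplicate plates, meaning non-specific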
HEK293 MPD ctr-1 – counter-screen for TRPC6 inhibitors: effect in parental HEK293 cells; shares compounds with TRPC6 inh; 920 tested, 60% active; parental HEK293 membrane potential dye fluorescence; membrane potential signal change, % at 10 µM; AID 2780;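 active = membrane potential signal shifting up or down by more than 3 SD of buffer-only wells, on both duplicate plates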
HEK293 MPD ctr-2 – checks TRPC6 modulator effects in parental HEK293 cells; membrane potential signal change, % at 10 µM; membrane potential dye fluorescence; shares compounds with TRPC6 inh; AID 488924; 2,400 tested, 51% active;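 active = membrane potential signal moves up or down beyond 5 SD from buffer-only wells, on both duplicate plates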
HEK293 MPD ctr 2-2 – second counter-screen for TRPC6 modulators: effect in parental HEK293 cells | membrane potential dye fluorescence; after compound, maximal acetylcholine stimulation | shares compounds with TRPC6 inh | AID 488926 | 2,400 tested, 14% active | inhibition, % at 10 µM;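 active = membrane potential signal drops by more than 5 SD from the mean control signal, in both duplicate plates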
TRPC4 ctr mod – selectivity of TRPC6 modulators against mouse TRPC4; percent change from control (negative = decrease, positive = increase), % at 10 µM; HEK293 TRPC4/mu-opioid, membrane potential fluorescence; 2,400 tested, 69% active; shares compounds with TRPC6 inh;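 active = membrane potential signal moved up or down beyond 5 SD of buffer control wells, in both duplicate plates, actives on both sides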
TRPC4 ctr inh 2 – second selectivity test of TRPC6 modulators against mouse TRPC4 | shares compounds with TRPC6 inh | HEK293 TRPC4/mu-opioid, membrane potential dye fluorescence; stimulated with maximal-effect DAMGO | 2,400 tested, 55% active | AID 488928 | inhibition, % at 10 µM;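 active = drop in membrane potential signal beyond 5 SD of the control wells in both duplicate plates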;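 note: TRPC4 counter screen for TRPC6 hits run under conditions tuned for TRPC6 not TRPC4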
TRPC6 block conf – mouse TRPC6 inhibitor confirmation | shares compounds with TRPC6 inh | HEK293-TRPC6, membrane potential dye, ACh-evoked depolarization | inhibition, % at 10 µM | 3,300 tested, 43% active | AID 488960;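 active = fluorescence ratio falls more than 5 SD below the full-stimulation control mean, in both duplicate runs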;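 note: integrated fluorescence ratio of peak minus minimum over baseline after agonist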
TRPC6 act conf – mouse TRPC6 activator confirmation. 2,800 tested, 11% active. activation, % at 10 µM. HEK293-TRPC6 membrane potential dye fluorescence, FDSS. shares compounds with TRPC6 inh;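 active = ratio signal rise beyond 5 SD above unstimulated control wells' mean, seen in both duplicate runs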
Of the large screens only hits and unclear results are named; the others gave an inactive call (follow-up assays come after a bar, where shown). Hits are enriched below; roughly 2.3% of the tested compounds scored in any of these assays.

CC(=O)c1ccc(OCC(=O)NCc2ccc(F)cc2)cc1	none
CCN(CC)CCCN(C(=O)c1ccccc1F)c1nc(-c2ccc(OC)cc2)cs1	TRPC6 inh -7.1 | TRPC4 spec 2 47% | TRPC4 spec inactive | HEK293 MPD ctr 2-1 inactive | HEK293 MPD ctr-1 -0.1% | TRPC6 block conf 51% | TRPC6 act conf inactive
Fc1ccc(N2CCN(C3=Nc4cccc5cccc3c45)CC2)cc1	TRPC6 inh -8.8 | HEK293 MPD ctr-2 -80% | HEK293 MPD ctr 2-2 inactive | TRPC4 ctr mod -38% | TRPC4 ctr inh 2 74% | TRPC6 block conf 68% | TRPC6 act conf inactive
CCOC(=O)c1cn(CC)c2ccc(Br)cc2c1=O	TRPC6 inh -6 | HEK293 MPD ctr-2 -106% | HEK293 MPD ctr 2-2 inactive | TRPC4 ctr mod -16% | TRPC4 ctr inh 2 inactive | TRPC6 block conf inactive | TRPC6 act conf inactive
O=C(O)Cc1sc(-c2ccccc2Cl)nc1-c1ccccc1	TRPC6 inh -6.2 | HEK293 MPD ctr-2 inactive | HEK293 MPD ctr 2-2 inactive | TRPC4 ctr mod inactive | TRPC4 ctr inh 2 inactive | TRPC6 block conf inactive | TRPC6 act conf inactive
N#Cc1ccc(-c2cn(-c3ccccc3)c3[n+]2CCCS3)cc1	TRPC6 inh -6 | HEK293 MPD ctr-2 -214% | HEK293 MPD ctr 2-2 inactive | TRPC4 ctr mod -35% | TRPC4 ctr inh 2 38% | TRPC6 block conf inactive | TRPC6 act conf inactive
CCCCS/C(=C(/C#N)C(N)=O)c1cc2c([nH]1)CCCC2	TRPC6 inh -5.7 | HEK293 MPD ctr-2 inactive | HEK293 MPD ctr 2-2 inactive | TRPC4 ctr mod 11% | TRPC4 ctr inh 2 inactive | TRPC6 block conf 54% | TRPC6 act conf inactive
Cc1cc(N2CCOCC2)nc2ccc(NC(=S)N3CCCCC3C)cc12 (stereo not given)	none
CC(=O)c1cc(F)c(N2CCN(C(=O)COc3ccc(F)cc3)CC2)cc1C	TRPC6 inh -5.7 | HEK293 MPD ctr-2 inactive | HEK293 MPD ctr 2-2 inactive | TRPC4 ctr mod 10% | TRPC4 ctr inh 2 inactive | TRPC6 block conf inactive | TRPC6 act conf inactive
CC1(C)CC(NC(=S)Nc2ccc([N+](=O)[O-])cc2)CC(C)(C)N1	none
COc1cccc(CNc2nc3ccccc3n2CCN2CCCCC2)c1	TRPC6 inh -6.08 | HEK293 MPD ctr-2 inactive | HEK293 MPD ctr 2-2 inactive | TRPC4 ctr mod inactive | TRPC4 ctr inh 2 55.5% | TRPC6 block conf 35.0% | TRPC6 act conf inactive
Cc1cccc(C)c1N(CC(=O)NC1CCCCC1)C(=O)c1csnn1	none
c1ccc(CN2CCN(C3=Nc4cccc5cccc3c45)CC2)cc1	TRPC6 inh -8.2 | HEK293 MPD ctr-2 -191% | HEK293 MPD ctr 2-2 inactive | TRPC4 ctr mod -50% | TRPC4 ctr inh 2 72% | TRPC6 block conf 68% | TRPC6 act conf inactive
Cc1ccc(NC(=O)C2CC(O)CN2C(=O)OCc2ccccc2)c(C)c1 (stereo not given)	none
CCOC(=O)c1c(-c2ccccc2)oc2cc(CN(C)C)c(O)c(CN(C)C)c12	TRPC6 inh -7.7 | TRPC4 spec 2 inactive | TRPC4 spec inactive | HEK293 MPD ctr 2-1 270% | HEK293 MPD ctr-1 inactive | TRPC6 block conf inactive | TRPC6 act conf inactive
CCCOc1cc(N(CC)CC)ccc1/C=C(/C#N)c1nc2ccc(C)cc2[nH]1	none
CCCCCCn1cc(C(=O)OCC)c(=O)c2cc(F)c(F)cc21	TRPC6 inh -5.1, TRPC4 inh -6 | HEK293 MPD ctr-2 inactive | HEK293 MPD ctr 2-2 inactive | TRPC4 ctr mod inactive | TRPC4 ctr inh 2 46% | TRPC6 block conf inactive | TRPC6 act conf inactive
CC(C)c1ccccc1OCCCCN1CCCCC1	none
CN(c1ccccc1)P(=O)(N(C)c1ccccc1)N(C)c1ccccc1	TRPC6 inh -9.51 | TRPC4 spec 2 inactive | TRPC4 spec 28.9% | HEK293 MPD ctr 2-1 inactive | HEK293 MPD ctr-1 14.8% | TRPC6 block conf 66.2%
CCOC(=O)C1(Cc2cccc(F)c2)CCN(Cc2ccon2)CC1	none
CC(C)(C)CC(C)(C)NCC(=O)Nc1c2c(nc3ccccc13)CCC2	none
CCOc1c(Cl)cc(CNC(C)(C)CC(C)(C)C)cc1OC	TRPC6 inh -5.14 | HEK293 MPD ctr-2 175.5% | HEK293 MPD ctr 2-2 85.5% | TRPC4 ctr mod 36.5% | TRPC4 ctr inh 2 75.0% | TRPC6 block conf 63.0%
Nc1ccc(C23CC4CC(CC(CO)(C4)C2)C3)cc1	none
CC1=NN(c2ccccc2)C(=O)/C1=C/c1cn(C)c2ccccc12	TRPC6 inh -5.4 | HEK293 MPD ctr-2 inactive | HEK293 MPD ctr 2-2 inactive | TRPC4 ctr mod -12% | TRPC4 ctr inh 2 40% | TRPC6 block conf inactive | TRPC6 act conf inactive
CCOC(=O)c1c(NC(=O)CSc2ncccn2)sc2c1CCN(Cc1ccccc1)C2	TRPC6 inh -5.5 | HEK293 MPD ctr-2 inactive | HEK293 MPD ctr 2-2 inactive | TRPC4 ctr mod -20% | TRPC4 ctr inh 2 35% | TRPC6 block conf inactive | TRPC6 act conf inactive
CCOc1ccccc1N1CCN(Cc2ccco2)CC1	none
Cc1cccc(N2CCN(C(=O)c3cn4ccccc4n3)CC2C)c1 (stereo not given)	none
CC(=O)c1ccc(Nc2nc(C)cc(C)n2)cc1	none
CSc1ccc(CN(C)Cc2cc(=O)oc3c(C)c(C)ccc23)cc1	none
